ChEMBL document CHEMBL4257453, “Identification of karanjin isolated from the Indian beech tree as a potent CYP1 enzyme inhibitor with cellular efficacy via screening of a natural product repository” (Medchemcomm, 2018)
Blank lines part the entries; values can stand above or below the compound they belong to.

Assays:
CYP1A1 [1] = biological target: T1, CYP1A1 (Homo sapiens, UniProt P04798); experiment: Inhibition of recombinant human CYP1A1 expressed in baker's yeast-derived microsomes (Sacchrosomes) at 10 uM using 7-ethoxyresorufin substrate by EROD assay relative to control; settings: probe 7-ethoxyresorufin
T1 sequence (P04798 whole entry): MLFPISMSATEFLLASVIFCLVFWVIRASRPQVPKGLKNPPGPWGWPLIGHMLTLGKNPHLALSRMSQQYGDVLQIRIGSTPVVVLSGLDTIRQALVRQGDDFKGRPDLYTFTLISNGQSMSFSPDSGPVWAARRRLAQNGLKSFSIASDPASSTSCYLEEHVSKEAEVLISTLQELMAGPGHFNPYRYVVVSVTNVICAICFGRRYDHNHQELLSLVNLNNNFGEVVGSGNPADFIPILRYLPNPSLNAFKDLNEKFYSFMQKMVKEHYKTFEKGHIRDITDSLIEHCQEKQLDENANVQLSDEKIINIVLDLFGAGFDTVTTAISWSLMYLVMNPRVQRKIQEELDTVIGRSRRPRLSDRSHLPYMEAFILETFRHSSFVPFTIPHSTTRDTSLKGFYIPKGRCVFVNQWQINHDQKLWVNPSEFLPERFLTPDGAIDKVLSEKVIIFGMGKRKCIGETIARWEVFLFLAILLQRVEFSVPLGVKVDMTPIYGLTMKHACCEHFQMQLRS
Outline: (§1)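 Yeast microsomes carrying recombinant CYP (Sacchrosomes). Substrates per isoform are 7-ethoxyresorufin, 3-cyano-7-ethoxycoumarin, EOMCC or dibenzylfluorescein, read as endpoint fluorescence. Background from compound-only wells without enzyme is subtracted. Independent triplicate runs; α-naphthoflavone positive control.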

CYP1A2 = biological target: T2, CYP1A2 (Homo sapiens, UniProt P05177); experiment: Inhibition of recombinant human CYP1A2 expressed in baker's yeast-derived microsomes (Sacchrosomes) at 10 uM using 3-cyano-7-ethoxycoumarin substrate by EROD assay relative to control; assay type: ADME; settings: probe 3-cyano-7-ethoxycoumarin; outline: as §1
T2 sequence (P05177 whole entry): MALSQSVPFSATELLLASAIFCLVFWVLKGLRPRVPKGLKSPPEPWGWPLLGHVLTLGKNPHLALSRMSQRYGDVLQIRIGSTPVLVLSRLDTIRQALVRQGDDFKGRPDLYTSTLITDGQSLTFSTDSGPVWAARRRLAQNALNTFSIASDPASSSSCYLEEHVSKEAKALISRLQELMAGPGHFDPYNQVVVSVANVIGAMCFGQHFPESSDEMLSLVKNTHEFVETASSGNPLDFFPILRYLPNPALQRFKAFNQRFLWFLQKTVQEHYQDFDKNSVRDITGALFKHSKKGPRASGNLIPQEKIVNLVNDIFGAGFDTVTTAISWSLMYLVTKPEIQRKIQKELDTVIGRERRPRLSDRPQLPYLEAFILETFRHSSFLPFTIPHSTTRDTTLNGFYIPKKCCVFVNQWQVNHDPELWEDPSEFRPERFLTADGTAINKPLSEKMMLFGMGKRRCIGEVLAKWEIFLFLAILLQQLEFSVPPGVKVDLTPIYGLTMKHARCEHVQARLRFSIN

CYP1B1 = biological target: T3, CYP1B1 (Homo sapiens, UniProt Q16678); experiment: Inhibition of recombinant human CYP1B1 expressed in baker's yeast-derived microsomes (Sacchrosomes) at 10 uM using 7-ethoxyresorufin substrate by EROD assay relative to control; assay type: ADME; settings: probe 7-ethoxyresorufin
T3 sequence (Q16678 whole entry): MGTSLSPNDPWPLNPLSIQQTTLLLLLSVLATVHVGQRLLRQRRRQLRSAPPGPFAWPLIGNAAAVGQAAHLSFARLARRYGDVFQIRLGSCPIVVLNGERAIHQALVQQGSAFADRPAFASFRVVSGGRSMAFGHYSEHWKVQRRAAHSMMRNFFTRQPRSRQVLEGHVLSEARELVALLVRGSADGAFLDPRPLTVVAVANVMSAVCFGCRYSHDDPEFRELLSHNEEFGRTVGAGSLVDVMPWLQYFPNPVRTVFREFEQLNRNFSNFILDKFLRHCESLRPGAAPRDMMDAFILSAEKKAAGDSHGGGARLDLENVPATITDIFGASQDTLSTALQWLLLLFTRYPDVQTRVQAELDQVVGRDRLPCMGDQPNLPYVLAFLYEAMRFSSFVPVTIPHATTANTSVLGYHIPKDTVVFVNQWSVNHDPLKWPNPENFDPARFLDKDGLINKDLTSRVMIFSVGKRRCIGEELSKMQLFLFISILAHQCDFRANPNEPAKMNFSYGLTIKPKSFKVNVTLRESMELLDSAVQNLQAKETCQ
Outline: as §1, with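 “(Sacchrosomes). […]” for “(Sacchrosomes).”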

CYP2D6 = CYP2D6 (Homo sapiens, UniProt P10635); experiment: Inhibition of recombinant human CYP2D6 expressed in baker's yeast-derived microsomes (Sacchrosomes) at 10 uM using 7-ethoxy-methyloxy-3-cyanocoumarin substrate by EROD assay relative to control; assay type: ADME; settings: probe 7-ethoxy-methyloxy-3-cyanocoumarin
Sequence of CYP2D6 (P10635 whole entry): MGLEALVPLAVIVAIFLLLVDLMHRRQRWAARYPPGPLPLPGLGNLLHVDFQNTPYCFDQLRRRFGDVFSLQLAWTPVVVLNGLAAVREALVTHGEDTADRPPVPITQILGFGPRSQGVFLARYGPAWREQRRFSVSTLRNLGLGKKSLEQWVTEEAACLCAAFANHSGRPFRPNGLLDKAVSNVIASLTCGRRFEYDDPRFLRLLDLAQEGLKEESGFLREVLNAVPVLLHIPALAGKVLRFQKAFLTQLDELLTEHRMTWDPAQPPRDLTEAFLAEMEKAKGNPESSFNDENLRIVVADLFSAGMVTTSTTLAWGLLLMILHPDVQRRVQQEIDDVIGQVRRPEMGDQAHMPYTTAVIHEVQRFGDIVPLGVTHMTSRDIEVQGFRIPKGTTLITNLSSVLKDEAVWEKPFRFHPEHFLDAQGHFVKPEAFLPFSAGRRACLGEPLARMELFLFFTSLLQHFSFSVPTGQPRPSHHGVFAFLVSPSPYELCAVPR
Outline: as §1, with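 “(Sacchrosomes). […]” for “(Sacchrosomes).”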

CYP3A4 = CYP3A4 (Homo sapiens, UniProt P08684); experiment: Inhibition of recombinant human CYP3A4 expressed in baker's yeast-derived microsomes (Sacchrosomes) at 10 uM using dibenzylfluorescein substrate by EROD assay relative to control; assay type: ADME; settings: probe dibenzylfluorescein
Sequence of CYP3A4 (P08684 whole entry): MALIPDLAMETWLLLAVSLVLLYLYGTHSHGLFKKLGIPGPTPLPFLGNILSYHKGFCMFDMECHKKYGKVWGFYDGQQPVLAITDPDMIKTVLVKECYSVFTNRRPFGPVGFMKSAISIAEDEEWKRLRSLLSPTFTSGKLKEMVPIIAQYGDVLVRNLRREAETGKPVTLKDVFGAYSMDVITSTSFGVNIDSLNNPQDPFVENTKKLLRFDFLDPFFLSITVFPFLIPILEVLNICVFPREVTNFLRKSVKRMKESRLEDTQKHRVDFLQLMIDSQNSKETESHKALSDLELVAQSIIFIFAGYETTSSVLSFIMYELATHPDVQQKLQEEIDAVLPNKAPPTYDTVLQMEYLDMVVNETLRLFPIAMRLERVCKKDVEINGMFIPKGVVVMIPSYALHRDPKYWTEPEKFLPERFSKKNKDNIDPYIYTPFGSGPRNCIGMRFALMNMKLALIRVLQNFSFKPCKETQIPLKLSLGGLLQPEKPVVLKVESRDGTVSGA
Outline: as §1, with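 “(Sacchrosomes). […]” for “(Sacchrosomes).”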

CYP2C9 = CYP2C9 (Homo sapiens, UniProt P11712); experiment: Inhibition of recombinant human CYP2C9 expressed in baker's yeast-derived microsomes (Sacchrosomes) at 10 uM using 3-cyano-7-ethoxycoumarin substrate by EROD assay relative to control; assay type: ADME; settings: probe 3-cyano-7-ethoxycoumarin
Sequence of CYP2C9 (P11712 whole entry): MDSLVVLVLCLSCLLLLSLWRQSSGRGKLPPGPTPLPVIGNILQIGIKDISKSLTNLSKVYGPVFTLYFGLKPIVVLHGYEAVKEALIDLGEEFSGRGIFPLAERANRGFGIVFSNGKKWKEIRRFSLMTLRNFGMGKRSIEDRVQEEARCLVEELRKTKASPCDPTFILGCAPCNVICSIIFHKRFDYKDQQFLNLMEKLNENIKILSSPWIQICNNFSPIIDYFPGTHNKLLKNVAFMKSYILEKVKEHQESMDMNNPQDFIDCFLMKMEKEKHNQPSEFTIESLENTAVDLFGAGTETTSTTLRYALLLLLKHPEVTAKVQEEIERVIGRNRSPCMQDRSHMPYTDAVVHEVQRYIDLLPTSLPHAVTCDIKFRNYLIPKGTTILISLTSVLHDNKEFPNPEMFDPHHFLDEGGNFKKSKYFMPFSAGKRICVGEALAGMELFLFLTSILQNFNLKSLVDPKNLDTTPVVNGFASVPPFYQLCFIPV
Outline: as §1, with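 “(Sacchrosomes). […]” for “(Sacchrosomes).”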

CYP2C19 = CYP2C19 (Homo sapiens, UniProt P33261); experiment: Inhibition of recombinant human CYP2C19 expressed in baker's yeast-derived microsomes (Sacchrosomes) at 10 uM using 3-cyano-7-ethoxycoumarin substrate by EROD assay relative to control; assay type: ADME; settings: probe 3-cyano-7-ethoxycoumarin
Sequence of CYP2C19 (P33261 whole entry): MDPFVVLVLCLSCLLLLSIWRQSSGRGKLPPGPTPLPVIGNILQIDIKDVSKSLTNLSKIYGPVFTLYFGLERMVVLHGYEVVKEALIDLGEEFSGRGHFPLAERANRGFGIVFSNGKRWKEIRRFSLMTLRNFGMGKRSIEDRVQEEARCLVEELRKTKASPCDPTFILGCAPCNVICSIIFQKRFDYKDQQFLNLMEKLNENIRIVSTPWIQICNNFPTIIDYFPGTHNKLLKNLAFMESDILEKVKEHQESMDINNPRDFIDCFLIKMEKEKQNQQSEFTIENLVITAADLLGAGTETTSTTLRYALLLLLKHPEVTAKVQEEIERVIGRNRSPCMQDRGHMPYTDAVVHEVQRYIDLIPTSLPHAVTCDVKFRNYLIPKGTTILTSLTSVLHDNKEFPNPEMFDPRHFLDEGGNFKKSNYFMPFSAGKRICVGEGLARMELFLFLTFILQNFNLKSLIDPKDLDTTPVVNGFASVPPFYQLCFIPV
Outline: as §1, with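 “(Sacchrosomes). […]” for “(Sacchrosomes).”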

CYP1A1 [2] = biological target: T1, CYP1A1; experiment: Inhibition of human recombinant CYP1A1 expressed in HEK293 cells at 10 uM using 7-ethoxyresorufin substrate preincubated for 30 mins followed by substrate addition and measured after 60 mins by fluorescence assay relative to control; assay type: cell-based; settings: HEK293 cells expressing human recombinant CYP1A1, probe 7-ethoxyresorufin
Outline: (§2)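 HEK293 cells adapted to suspension and transiently transfected with pcDNA3.1 plasmids carrying the individual CYP; 100×10^3 cells per well in triplicate. […] Fluorogenic substrate is then added at 5 μM and fluorescence read for 60 min.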

Cytochrome P450 1A1 = biological target: T4, Cytochrome P450 1A1 (Homo sapiens, UniProt P04798); experiment: Inhibition of human recombinant CYP1A1 expressed in HEK293 cells using 7-ethoxyresorufin substrate preincubated for 30 mins followed by substrate addition and measured after 60 mins by fluorescence assay relative to control; assay type: cell-based; outline: as §2
T4 sequence (P04798 whole entry): T1 sequence (P04798 whole entry)

Cytochrome P450 1A2 = biological target: T5, Cytochrome P450 1A2 (Homo sapiens, UniProt P05177); experiment: Inhibition of human recombinant CYP1A2 expressed in HEK293 cells using 3-cyano-7-ethoxycoumarin substrate preincubated for 30 mins followed by substrate addition and measured after 60 mins by fluorescence assay relative to control; assay type: ADME, cell-based; outline: as §2
T5 sequence (P05177 whole entry): T2 sequence (P05177 whole entry)

Cytochrome P450 1B1 = biological target: T6, Cytochrome P450 1B1 (Homo sapiens, UniProt Q16678); experiment: Inhibition of human recombinant CYP1B1 expressed in HEK293 cells using 7-ethoxyresorufin substrate substrate preincubated for 30 mins followed by substrate addition and measured after 60 mins by fluorescence assay relative to control; assay type: ADME, cell-based; outline: as §2
T6 sequence (Q16678 whole entry): T3 sequence (Q16678 whole entry)

Cytochrome P450 2D6 = Cytochrome P450 2D6 (Homo sapiens, UniProt P10635); experiment: Inhibition of human recombinant CYP2D6 expressed in HEK293 cells using 7-ethoxy-methyloxy-3-cyanocoumarin substrate substrate preincubated for 30 mins followed by substrate addition and measured after 60 mins by fluorescence assay relative to control; assay type: ADME, cell-based; outline: as §2
Sequence of Cytochrome P450 2D6 (P10635 whole entry): as the sequence (P10635 whole entry) above

Cytochrome P450 2C9 = Cytochrome P450 2C9 (Homo sapiens, UniProt P11712); experiment: Inhibition of human recombinant CYP2C9 expressed in HEK293 cells using 3-cyano-7-ethoxycoumarin substrate substrate preincubated for 30 mins followed by substrate addition and measured after 60 mins by fluorescence assay relative to control; assay type: ADME, cell-based; outline: as §2
Sequence of Cytochrome P450 2C9 (P11712 whole entry): as the sequence (P11712 whole entry) above

Cytochrome P450 2C19 = Cytochrome P450 2C19 (Homo sapiens, UniProt P33261); experiment: Inhibition of human recombinant CYP2C19 expressed in HEK293 cells using 3-cyano-7-ethoxycoumarin substrate substrate preincubated for 30 mins followed by substrate addition and measured after 60 mins by fluorescence assay relative to control; assay type: ADME, cell-based; outline: as §2
Sequence of Cytochrome P450 2C19 (P33261 whole entry): as the sequence (P33261 whole entry) above

Structure (SMILES): CCOc1c2occc2cc2ccc(=O)oc12
inhibition at 10 µM (CYP1A1 [1]): 89%

Structure (SMILES): CC(C)(O)C(O)COc1c2occc2cc2ccc(=O)oc12 (stereo unspecified)
inhibition at 10 µM (CYP1A1 [1]): 72%

Structure (SMILES): CC(C)=CCOc1c2occc2cc2ccc(=O)oc12 [PENTOSALEN]
inhibition at 10 µM (CYP1A1 [1]): 71%

Structure (SMILES): C=CCOc1cc(OCC=C)c2ccc(=O)oc2c1
inhibition at 10 µM (CYP1A1 [1]): 69%

Structure (SMILES): O=c1ccc2ccc3occc3c2o1 [ANGELICIN]
inhibition at 10 µM (CYP1A1 [1]): 80%

Structure (SMILES): COc1cc2ccc(=O)oc2c2ccoc12 [SPHONDIN]
inhibition at 10 µM (CYP1A1 [1]): 67%

Structure (SMILES): COc1c(O)cc2oc(-c3ccc(O)cc3)cc(=O)c2c1O [HISPIDULIN]
inhibition at 10 µM (CYP1A1 [1]): 86%

Next, values leading:

inhibition at 10 µM (CYP1A1 [1]): 48%
Structure (SMILES): COc1ccc2cc3[n+](cc2c1OC)CCc1cc2c(cc1-3)OCO2 [BERBERINE CHLORIDE]

inhibition at 10 µM (CYP1A1 [1]): 92%
inhibition at 10 µM (CYP1A2): 99%
inhibition at 10 µM (CYP1B1): 5%
inhibition at 10 µM (CYP2D6): 8%
inhibition at 10 µM (CYP3A4): 11%
inhibition at 10 µM (CYP2C9): 12%
inhibition at 10 µM (CYP2C19): 8%
inhibition at 1 h, 10 µM (CYP1A1 [2]): 75%
IC50 (Cytochrome P450 1A1): 4.02 µM
Ki (Cytochrome P450 1A1): 3.8 µM
IC50 (Cytochrome P450 1A2): 0.04 µM
Ki (Cytochrome P450 1A2): 0.031 µM
IC50 (Cytochrome P450 1B1): 34.6 µM
IC50 (Cytochrome P450 2D6): > 10 µM
IC50 (Cytochrome P450 2C9): > 10 µM
IC50 (Cytochrome P450 2C19): > 10 µM
Structure (SMILES): COc1c2occc2c(OC)c2c(=O)cc(C)oc12 [KHELLIN]

inhibition at 10 µM (CYP1A1 [1]): 69%
Structure (SMILES): O=c1ccc2cc3ccoc3cc2o1 [PSORALEN]

inhibition at 10 µM (CYP1A1 [1]): 50%
Structure (SMILES): CC1=C(CO)C(=O)O[C@@H]([C@@H](C)[C@H]2CC[C@H]3[C@@H]4C[C@H]5O[C@]56[C@@H](O)C=CC(=O)[C@]6(C)[C@H]4CC[C@]23C)C1 [WITHAFERIN A]
